# From ChEMBL document CHEMBL1828621, “Single step synthesis of new fused pyrimidine derivatives and their evaluation as potent Aurora-A kinase inhibitors” (Eur J Med Chem, 2011)
# Legend:
# [1] = target: T1, Aurora kinase A (Homo sapiens, UniProt O14965); experiment: Inhibition of GST-tagged Aurora A kinase expressed in insect cells assessed as inhibition of [33P]gamma-ATP incorporation in substrate after 60 mins by scintillation counting
# T1 sequence (O14965 whole entry): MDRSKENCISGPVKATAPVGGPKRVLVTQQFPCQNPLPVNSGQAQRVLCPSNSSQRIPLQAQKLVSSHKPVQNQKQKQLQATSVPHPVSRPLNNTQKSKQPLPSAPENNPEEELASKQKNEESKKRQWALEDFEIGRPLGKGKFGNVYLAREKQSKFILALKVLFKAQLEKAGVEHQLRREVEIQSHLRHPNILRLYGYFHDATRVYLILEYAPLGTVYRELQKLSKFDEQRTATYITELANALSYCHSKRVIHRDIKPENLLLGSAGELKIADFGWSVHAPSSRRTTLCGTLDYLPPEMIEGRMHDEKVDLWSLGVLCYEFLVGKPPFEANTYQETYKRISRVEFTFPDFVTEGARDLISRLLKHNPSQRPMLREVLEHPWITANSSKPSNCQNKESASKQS
# Outline: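 Reaction: biotinylated CHOCKtide substrate with ATP/[γ-33P]ATP mix, 60 min at room temperature, in 50 mM HEPES pH 7.5, 10 mM MgCl₂, 1 mM DTT, NaVO₃ and 0.2 mg/mL BSA. Stopped with EDTA/ATP plus streptavidin SPA beads; beads floated on 5 M CsCl and counted for phosphate incorporated into substrate.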
# [2] = system: HCT-116; experiment: Cytotoxicity against human HCT116 cells assessed as cell survival at 1 ug/ml after 48 hrs by sulforhodamine B method relative to control; type: functional
# Outline: (§1)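 HCT116 colon tumour cells grown in RPMI 1640 with 5% FBS and 2 mM L-glutamine. Seeded at 10,000 cells/well and held 24 h at 37 °C, 5% CO₂ before dosing. Drugs kept as DMSO stocks at 400-fold the top final concentration, diluted in medium with gentamicin, tested at four concentrations for 48 h. Fixed with cold TCA (final 10%) for 60 min at 4 °C, stained with 0.4% SRB, bound dye dissolved in Tris-EDTA, read on an ELISA reader. Extra plates fixed at dosing served as baseline.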
# [3] = system: HCT-116; experiment: Cytotoxicity against human HCT116 cells assessed as cell survival at 2.5 ug/ml after 48 hrs by sulforhodamine B method relative to control; type: functional; outline: as §1
# [4] = system: HCT-116; experiment: Cytotoxicity against human HCT116 cells assessed as cell survival at 5 ug/ml after 48 hrs by sulforhodamine B method relative to control; type: functional; outline: as §1
# [5] = system: HCT-116; experiment: Cytotoxicity against human HCT116 cells assessed as cell survival at 10 ug/ml after 48 hrs by sulforhodamine B method relative to control; type: functional; outline: as §1
# [6] = system: HCT-116; experiment: Cytotoxicity against human HCT116 cells after 48 hrs by sulforhodamine B method; type: functional, cell-based; details: HCT-116, 48 h; outline: as §1
IC50 ([1]; read-out: IC50) [nM],IC50 [1],Compound,Ratio [2],Ratio [3],Ratio [4],Ratio [5],IC50 [6] [µg/mL]
101,–,Cc1cc2ncc(S(=O)(=O)c3ccccc3)c(-c3ccccc3)n2n1,0.774,0.698,0.671,0.597,> 25
51,–,O=S(=O)(c1ccccc1)c1cnc2cc(-c3ccccc3)nn2c1-c1ccccc1,0.683,0.455,0.43,0.377,1.27
25,–,COc1ccc(-c2cc3ncc(S(=O)(=O)c4ccccc4)c(-c4ccccc4)n3n2)cc1,0.516,0.436,0.288,0.217,1.28
120,–,O=S(=O)(c1ccccc1)c1cnc2cc(-c3ccc(Cl)cc3)nn2c1-c1ccccc1,0.56,0.508,0.42,0.42,1.64
–,Not Active,Cc1nn2c(-c3ccccc3)c(S(=O)(=O)c3ccccc3)cnc2c1Br,0.529,0.373,0.253,0.183,2.21
39,–,O=S(=O)(c1ccccc1)c1cnc2c(Br)c(-c3ccccc3)nn2c1-c1ccccc1,0.629,0.42,0.271,0.24,1.34
–,Not Active,O=S(=O)(c1ccccc1)c1cnc2cc(-c3ccccc3)nn2c1-c1ccc(Cl)cc1,0.987,0.953,0.894,0.797,> 25
–,Not Active,COc1ccc(-c2cc3ncc(S(=O)(=O)c4ccccc4)c(-c4ccc(Cl)cc4)n3n2)cc1,0.824,0.794,0.778,0.744,> 25
–,Not Active,Cc1ccc(-c2c(S(=O)(=O)c3ccccc3)cnc3cc(-c4ccc(Cl)cc4)nn23)cc1,1,0.665,0.382,0.333,9.3
–,Not Active,O=S(=O)(c1ccccc1)c1cnc2nc3ccccc3n2c1-c1ccccc1,0.984,0.885,0.845,0.82,> 25
–,Not Active,O=S(=O)(c1ccccc1)c1cnc2nc3ccccc3n2c1-c1ccc(Cl)cc1,0.95,0.905,0.889,0.79,> 25
–,Not Active,O=S(=O)(c1ccccc1)c1cnc2nc3ccccc3n2c1-c1ccc(Br)cc1,1,0.748,0.624,0.209,16.3
104,–,O=S(=O)(c1ccccc1)c1cnc2ncnn2c1-c1ccccc1,0.689,0.302,0.294,0.256,1.97
9240,–,O=S(=O)(c1ccccc1)c1cnc2ncnn2c1-c1ccc(Cl)cc1,0.786,0.377,0.316,0.243,2.15
–,Not Active,Cc1ccc(-c2c(S(=O)(=O)c3ccccc3)cnc3cc(-c4ccccc4)nn23)cc1,1,0.745,0.701,0.253,18
–,Not Active,Cc1ccc(-c2c(S(=O)(=O)c3ccccc3)cnc3c(Br)c(-c4ccccc4)nn23)cc1,1,0.701,0.53,0.309,14
–,Not Active,Cc1ccc(-c2cc3ncc(S(=O)(=O)c4ccccc4)c(-c4ccc(C)cc4)n3n2)cc1,1,0.764,0.408,0.246,10.5
40,–,COc1cccc2c1C(=O)c1c(O)c3c(c(O)c1C2=O)C[C@@](O)(C(=O)CO)C[C@@H]3O[C@H]1C[C@H](N)[C@H](O)[C@H](C)O1 [DOXORUBICIN],0.523,0.439,0.42,0.291,1.3
